This note sets out measurements from ChEMBL document CHEMBL1687936, “Radiosynthesis and biological evaluation of L- and D-S-(3-[18F]fluoropropyl)homocysteine for tumor imaging using positron emission tomography” (J Med Chem, 2011).

Data set [1] has as its system A-375. The experiment in a line: Drug uptake in human A375 cells in presence of amino acid transport system L inhibitor BCH. The format is ADME, cell-based. The gist of the method: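 Cells were prepared as for the uptake assay and preincubated at 37 °C with inhibitor at 12.5 mmol/L in PBS; controls received PBS. 0.37 MBq [18F]tracer was added and incubated 30 min at 37 °C. Cells were washed cold, lysed and γ-counted. Uptake is given as % of the control group, n = 3.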

For data set [2], the system named is A-375. The experiment in a line: Cellular uptake in human A375 cells assessed as accumulation per 10^5 cells after 15 to 60 mins by gamma-counter. The class given is ADME, cell-based. In a few lines:
(§1)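 Cells seeded at 2.5 × 10^5 per well in RPMI-1640 with 10% FBS and 2 mM L-glutamine, attached overnight, then washed with warm PBS. Incubated at 37 °C with 0.37 MBq [18F]tracer in PBS for 2–240 min. Cells washed with ice-cold PBS, lysed in 0.2 N NaOH and counted by γ-counter. Read as % applied dose per 10^5 cells, decay-corrected, n = 3.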

The subject of data set [3] is A-375. The experiment in a line: Cellular uptake in human A375 cells after 15 to 60 mins by gamma-counter. The class given is ADME, cell-based. In a few lines:
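A375 cells grown in RPMI-1640 with 10% FBS and 2 mM L-glutamine; 2.5×10^5 seeded per well overnight, counts done in triplicate. After a warm PBS wash, cells got 0.37 MBq tracer in 500 μL PBS at 37 °C. Stopped with ice-cold PBS wash, lysed in 0.2 N NaOH, counted in a γ-counter. Decay-corrected % applied dose per 10^5 cells, mean ± SD, n = 3.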

The subject of data set [4] is Pancreas. The experiment in a line: Metabolic stability in pancreas of BALB/c nude mouse xenografted with human A375 cells assessed as radioactivity after 1 hrs by HPLC analysis. The class given is ADME, tissue-based, A-375. As to conditions: in vivo; call rule not given here. In a few lines: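 A375-tumored Balb/c nude mice received 18-20 MBq tracer iv. Plasma and urine were spiked with unlabeled FPHCys and KF and injected directly; tissues were sonicated in saline with carrier and centrifuged at 6000g. Radio-HPLC on C18 with methanol/phosphate buffer pH 6 gave intact fraction as authentic peak over total activity, at 0.25, 1 and 2 h.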
For orientation: Xenograft models place foreign cells or tissue in a host animal.

Data set [5] relates to A-375. The experiment in a line: Cellular uptake in human A375 cells assessed as accumulation per 10^5 cells after 60 mins by gamma-counter. The format is ADME, cell-based. As to conditions: a-375, 1 h. The gist of the method:
as §1

As for `Cl.N[C@H](CCSCCC[18F])C(=O)O`, the Drug uptake entry in data set [1] is listed as “Not Active”; in data set [2] it was 6.8%; in data set [3], “Active”.
In the case of `Cl.N[C@@H](CCSCCC[18F])C(=O)O`, the Stability in data set [4] came out at 30%. Besides, the Drug uptake in data set [5] is recorded as 9%.
